# Assay results taken from PubChem BioAssay.
# Active and inactive are the calls of the source.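 How the source made its calls, unless noted: active means viability loss from added drug above about 55%, and viability with drug at most 40%, in both replicates (limit read from the data, passing the limit was not always enough); inconclusive means both conditions met in only one replicate; inactive means neither replicate meets both conditions.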
# Columns and labels:
# [1] = reducers of endogenous Her2 protein level, primary screen, SKBR3 breast tumor cells, AlphaScreen, ATP viability (AID 461;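 active means Her2 level under about 52% in both replicate screens, with viability over 70% of control, limit read from the data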;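 on Her2 level: lower value means less Her2 protein in the cells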;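 on viability: percent of carrier control wells set as 100% viability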); conditions: 18-24 h, measured here: SKBR3 viability, ATP luminescence, at 10 µM
# [2] = target: Receptor tyrosine-protein kinase erbB-2 (Homo sapiens) (UniProt P04626); test: as above; conditions: 18-24 h, at 10 µM, stronger effect = lower value
# Chain of Receptor tyrosine-protein kinase erbB-2 (Homo sapiens) (P04626 whole entry, looked up): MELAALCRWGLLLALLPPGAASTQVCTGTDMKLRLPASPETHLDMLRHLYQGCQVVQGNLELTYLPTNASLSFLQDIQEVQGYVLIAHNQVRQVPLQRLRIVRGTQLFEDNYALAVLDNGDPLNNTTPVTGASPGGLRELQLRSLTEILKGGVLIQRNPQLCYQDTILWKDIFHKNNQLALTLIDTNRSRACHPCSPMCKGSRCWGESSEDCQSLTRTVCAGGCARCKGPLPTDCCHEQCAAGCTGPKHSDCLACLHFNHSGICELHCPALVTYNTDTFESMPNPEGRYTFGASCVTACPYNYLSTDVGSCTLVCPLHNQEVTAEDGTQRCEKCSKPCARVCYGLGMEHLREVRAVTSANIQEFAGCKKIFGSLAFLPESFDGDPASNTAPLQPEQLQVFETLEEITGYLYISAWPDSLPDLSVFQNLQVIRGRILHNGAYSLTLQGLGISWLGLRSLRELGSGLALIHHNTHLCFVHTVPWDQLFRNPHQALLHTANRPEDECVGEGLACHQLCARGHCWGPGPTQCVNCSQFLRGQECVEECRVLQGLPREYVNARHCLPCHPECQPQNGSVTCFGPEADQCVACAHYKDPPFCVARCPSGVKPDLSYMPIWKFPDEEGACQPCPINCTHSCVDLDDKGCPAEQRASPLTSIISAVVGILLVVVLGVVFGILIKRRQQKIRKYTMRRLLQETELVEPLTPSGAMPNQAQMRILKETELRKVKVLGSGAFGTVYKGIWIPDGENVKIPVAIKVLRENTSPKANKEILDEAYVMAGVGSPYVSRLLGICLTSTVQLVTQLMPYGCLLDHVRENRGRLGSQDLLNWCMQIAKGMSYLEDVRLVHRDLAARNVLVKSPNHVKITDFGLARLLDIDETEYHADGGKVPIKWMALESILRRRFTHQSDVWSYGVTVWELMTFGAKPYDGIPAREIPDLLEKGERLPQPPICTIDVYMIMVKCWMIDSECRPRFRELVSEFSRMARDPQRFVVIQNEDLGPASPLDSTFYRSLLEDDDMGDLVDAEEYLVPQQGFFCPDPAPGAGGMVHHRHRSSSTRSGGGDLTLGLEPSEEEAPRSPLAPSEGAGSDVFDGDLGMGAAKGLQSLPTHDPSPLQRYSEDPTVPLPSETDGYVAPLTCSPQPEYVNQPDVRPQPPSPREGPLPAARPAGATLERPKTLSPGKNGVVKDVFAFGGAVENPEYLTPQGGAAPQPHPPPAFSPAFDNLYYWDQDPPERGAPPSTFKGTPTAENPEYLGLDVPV
# [3] = SK-BR-3 cell growth inhibitors, pilot screen, 24 h, human (AID 572;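 active means viability at or below 10% of carrier control in both of two separate runs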;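 further: compound exposure lasted between 18 and 24 h rather than exactly 24 h; 100% = carrier-treated control wells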); conditions: SK-BR-3 viability, CellTiter-Glo luminescence, at 10 µM, stronger effect = lower value
# [4] = HUVEC growth inhibition – cell-based, human, primary screen (AID 575;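 active means viability at or below 30% in both replicate assays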;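 further: 100% = median of untreated cell wells with 0.1% DMSO on each plate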); conditions: HUVEC proliferation, CellTiter-Glo luminescence, 72 h; at 10 µM; stronger effect = lower value
# Method in brief: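 System: primary human umbilical vein endothelial cells; Quantity: 1250 endothelial cells in each well; Buffer or medium: supplemented EBM, 2% fetal bovine serum; Doses: one dose, 10 µM final, 0.1% DMSO; Incubation: 72 h compound incubation; Technique: ATP-based CellTiter-Glo luminescent read; Evaluation: percent of median DMSO-control luminescence; Controls: vehicle and MePR control wells.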
# [5] = growth inhibitors of H69AR lung tumor, primary screen, human, duplicate replicates (AID 580;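 active means viability at or under a set limit in both replicates, limit being median viability minus 3 SD, cut at about 48% in these data, passing the limit was not always enough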;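 further: 100% = mean luminescence of untreated wells and 0% = no signal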); conditions: H69AR lung tumor cells viability, ATP luminescence, 72 h; at 10 µM; stronger effect = lower value
# [6] = reversal of MRP1-mediated doxorubicin resistance, pilot screen, H69AR cells, doxorubicin co-treatment (AID 601); conditions: CellTiter-Glo, 72 h, at 10 µM; for differential viability (reversal): stronger effect = higher value
# [7] = 384-well plate pilot, post-Golgi transport modulator project, inhibition of yeast transport mutant growth (AID 636; in the data active means inhibition above about 31%); conditions: absorbance 615 nm, about 18 h, stronger effect = higher value
# [8] = growth suppression of yeast trafficking mutant, preliminary HTS, modulators of trafficking downstream of Golgi apparatus project, 1536-format plate, OD 615 nm (AID 637; in the data active means inhibition above about 30%); conditions: yeast transport mutant growth, absorbance 615 nm, 18 h; stronger effect = higher value
# [9] = H69AR cells + 2 uM doxorubicin, measured here: viability with 2 uM doxorubicin, stronger effect = lower value
# [10] = H69AR cells, compound alone cytotoxicity
Structure (SMILES),viability [1],Her2 level [2],viability [3],viability [4],viability [5],differential viability (reversal) ([6]; H69AR cells + 2 uM doxorubicin),"viability [6, 9]","viability [6, 10]",inhibition [7],inhibition [8]
NCc1cccc(-n2cccn2)c1,110%,103% (inactive),110% (inactive),93.2% (inactive),82.6% (inactive),-10.1% (inactive),92.8%,82.6%,-3.64% (inactive),-2.7% (inactive)
Cc1ccc(S(=O)(=O)NCC2CCC(C(=O)NCCCN3CCOCC3)CC2)cc1 (stereo not given),89.5%,93% (inactive),89.5% (inactive),92.7% (inactive),88.6% (inactive),-8.07% (inactive),96.6%,88.6%,-0.53% (inactive),24.9% (inactive)
CC(C)CNC(=O)c1c(N)n(/N=C/c2ccccn2)c2nc3ccccc3nc12,88.5%,92.5% (inactive),88.5% (inactive),80.4% (inactive),83.9% (inactive),2.92% (inactive),81%,83.9%,-4.67% (inactive),-1.48% (inactive)
CN(C)c1nc(N)nc(-c2nc3ccccc3s2)n1,73%,89% (inactive),73% (inactive),85.1% (inactive),91.7% (inactive),6.39% (inactive),85.3%,91.7%,-6.62% (inactive),-1.64% (inactive)
CCOc1cc(CN2CCN(C(=O)c3ccco3)CC2)ccc1OC,79.5%,102% (inactive),79.5% (inactive),88.7% (inactive),89.5% (inactive),1.51% (inactive),87.9%,89.5%,-2.69% (inactive),0.83% (inactive)
CCc1nnc(NC(=O)CSc2nnc(-c3ccc(OC)cc3)n2C)s1,87%,94% (inactive),87% (inactive),89.3% (inactive),104% (inactive),5.08% (inactive),98.6%,104%,-2.8% (inactive),1.8% (inactive)
CCC(=O)N1CCc2cc(S(=O)(=O)CCC(=O)Nc3c(C)n(C)n(-c4ccccc4)c3=O)ccc21,96%,104% (inactive),96% (inactive),89.8% (inactive),94% (inactive),6.7% (inactive),87.3%,94%,-2.93% (inactive),-10.7% (inactive)
O=c1c2cc(Cl)ccc2[nH]c(=S)n1Cc1ccco1,84.5%,81% (inactive),84.5% (inactive),93.6% (inactive),86.7% (inactive),-1.27% (inactive),88%,86.7%,-8.13% (inactive),10.2% (inactive)
CCN(Cc1cc2cc(OC)ccc2[nH]c1=O)C(=O)c1ccncc1,89%,100% (inactive),89% (inactive),97.8% (inactive),99.5% (inactive),-3.88% (inactive),103%,99.5%,-2.13% (inactive),9.05% (inactive)
COCCNC(=O)C(C)OC(=O)c1nsc(Cl)c1Cl (stereo not given),103%,108% (inactive),103% (inactive),110% (inactive),99.3% (inactive),4.84% (inactive),94.5%,99.3%,-1.08% (inactive),25.7% (inactive)
CC1=C(C#N)C(c2ccoc2)C(C(=O)OCc2ccccc2)=C(N)S1 (stereo not given),100%,88% (inactive),100% (inactive),99.5% (inactive),91.6% (inactive),-0.82% (inactive),92.4%,91.6%,-3.95% (inactive),0% (inactive)
O=C(NCC(=O)N1CCC(N2CCCCC2)CC1)C1CCCCC1,88.5%,108% (inactive),88.5% (inactive),106% (inactive),94.4% (inactive),1.99% (inactive),92.5%,94.4%,-5.84% (inactive),-4.43% (inactive)
O=C(Nc1cccc(C(F)(F)F)c1)c1ccco1,129%,79.5% (inactive),129% (inactive),95.9% (inactive),103% (inactive),19.4% (inactive),84%,103%,-5.33% (inactive),8.52% (inactive)
O=C(O)c1[nH]c2ccc(Cl)cc2c1CC(=O)N1CCN(C(=O)c2ccco2)CC1,83.5%,112% (inactive),83.5% (inactive),108% (inactive),95.8% (inactive),5.25% (inactive),90.5%,95.8%,-4.34% (inactive),-9.83% (inactive)
CC(=O)c1cccc(NC(=O)c2ccc(NS(C)(=O)=O)cc2)c1,118%,80.5% (inactive),118% (inactive),97.7% (inactive),83.6% (inactive),-1.39% (inactive),85%,83.6%,-3.95% (inactive),1.75% (inactive)
Cc1cc(NC(=O)COC(=O)c2cccc(S(=O)(=O)N3CCOCC3)c2)no1,112%,88% (inactive),112% (inactive),92.4% (inactive),91.1% (inactive),6.37% (inactive),84.8%,91.1%,-5% (inactive),1.9% (inactive)

Structure (SMILES),viability [1],Her2 level [2],viability [3],viability [4],viability [5],differential viability (reversal) ([6]; H69AR cells + 2 uM doxorubicin),"viability [6, 9]","viability [6, 10]",inhibition [7],inhibition [8]
O=C(NCCO)c1cccc2c1C(=O)c1ccccc1-2,97.5%,95.5% (inactive),97.5% (inactive),98.4% (inactive),101% (inactive),15.4% (inactive),85.8%,101%,-6.4% (inactive),-1.48% (inactive)
Cc1cc(C)n(-c2ccc(C(=O)Oc3ccc4c(c3)OCO4)cc2)n1,80%,83.5% (inactive),80% (inactive),92.3% (inactive),90.7% (inactive),2.71% (inactive),88%,90.7%,-4.13% (inactive),-1.11% (inactive)
CCCCn1c(SCC(=O)N2CC(=O)Nc3ccccc32)nnc1-c1ccoc1C,86.5%,85.5% (inactive),86.5% (inactive),97.5% (inactive),96.7% (inactive),4.84% (inactive),91.8%,96.7%,2.67% (inactive),-8.55% (inactive)
CCOc1ccc2c(c1)sc1nc(C(=O)OC)cc(=O)n12,94%,84% (inactive),94% (inactive),104% (inactive),84.8% (inactive),-0.545% (inactive),85.4%,84.8%,-6.49% (inactive),-6% (inactive)
COc1ccc(N2CCN(Cc3nc4c(c(=O)[nH]c(=O)n4C)n3CC(C)=O)CC2)cc1,98.5%,102% (inactive),98.5% (inactive),101% (inactive),95.4% (inactive),10.4% (inactive),84.9%,95.4%,0% (inactive),0.17% (inactive)
CC(=O)N(C(C)=O)c1cccc2c(N(C(C)=O)C(C)=O)cccc12,106%,94% (inactive),106% (inactive),97.4% (inactive),91.7% (inactive),-2.88% (inactive),94.5%,91.7%,-4.29% (inactive),-6% (inactive)
COc1ccc(-c2cc3n(n2)CCc2nc4ccccc4n2-3)cc1,95.5%,70% (inactive),95.5% (inactive),87% (inactive),93.3% (inactive),6.67% (inactive),86.7%,93.3%,-5.2% (inactive),0.48% (inactive)
C=C(C)CSc1nnc(-c2cccc(S(=O)(=O)N(C)C)c2)n1-c1cc(OC)ccc1OC,75%,93.5% (inactive),75% (inactive),95.4% (inactive),95.9% (inactive),4.91% (inactive),90.9%,95.9%,-3.55% (inactive),-2.55% (inactive)
COC(=O)CCSCc1cn2cc(Cl)ccc2n1,120%,106% (inactive),120% (inactive),87.3% (inactive),99.5% (inactive),1.26% (inactive),98.2%,99.5%,-8% (inactive),-9.84% (inactive)
O=C(NCC(F)(F)F)N1CCOCC1,96%,85.5% (inactive),96% (inactive),89.5% (inactive),100% (inactive),8.42% (inactive),91.8%,100%,-6.71% (inactive),-6.19% (inactive)
O=C(NC1CCCCC1)C1CC(O)CN1C(=O)OCc1ccccc1 (stereo not given),88%,93% (inactive),88% (inactive),110% (inactive),93.4% (inactive),9.51% (inactive),83.9%,93.4%,0.13% (inactive),-3.09% (inactive)
O=C(NCCCN1CCCC1=O)c1cncc(Br)c1,97%,83.5% (inactive),97% (inactive),98.5% (inactive),103% (inactive),10.1% (inactive),93%,103%,-6.67% (inactive),6.56% (inactive)
CC(=O)Nc1c(-c2ccc(F)cc2)nc2ccccn12,94.5%,107% (inactive),94.5% (inactive),114% (inactive),87.7% (inactive),-19.5% (inactive),107%,87.7%,-4.67% (inactive),1% (inactive)
COC(=O)COc1ccc(S(=O)(=O)NCCC2=CCCCC2)cc1,99%,83.5% (inactive),99% (inactive),10.6% (active),95% (inactive),-3.67% (inactive),98.7%,95%,0% (inactive),-1.13% (inactive)
O=C(NCCCCNC(=O)c1c(F)c(F)c(F)c(F)c1F)c1c(F)c(F)c(F)c(F)c1F,98.5%,76.5% (inactive),98.5% (inactive),97.2% (inactive),89.4% (inactive),10.4% (inactive),78.9%,89.4%,-6.27% (inactive),-3.17% (inactive)
